Results as given in PubChem BioAssay AID588679 (Southern Research Specialized Biocontainment Screening …, 2011).
The source made the active and inactive calls.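 The calls were made as follows: active = inhibition of 30% or more at any tested concentration; inactive = the rest.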

The compounds below were run against M17 leucyl aminopeptidase (Plasmodium falciparum 3D7) (assay: PfM17LAP leucine aminopeptidase inhibitors, dose response, counter-screen for PfM18AAP inhibitor project, biochemical, QFRET (AID 588679)). Details: recombinant PfM17LAP, H-Leu-NHMec fluorogenic cleavage.
Outline: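 Replication: each concentration tested in triplicate; system: purified recombinant Plasmodium falciparum M17 leucine aminopeptidase; medium: Tris buffer pH 7.5 with 2 mM CoCl2, 2% DMSO; measured by: fluorescence, ex 370 nm, em 460 nm; times: 90 min reaction, room temperature; read-out basis: percent inhibition normalized to controls, IC50 from logistic fit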
`Oc1ccc(CCNC(c2ccccc2)c2ccccc2)cc1O` showed an IC50 of 46.8 µM.
For `Oc1ccc(CCNc2cncc3ccccc23)cc1O`, the IC50 was 26.6 µM.
`CC(C)(C)C(=O)OCc1nc(-c2ccc(O)c(O)c2)cs1` gave an IC50 of 29.4 µM.
Work on `O=c1cc(CN2CCN(Cc3ccccc3)CC2)c2ccc(O)c(O)c2o1` yielded an IC50 of 94 µM.
Work on `CCC(C)c1ccc(N)c(O)c1` (configuration not stated) yielded an IC50 of 37.6 µM.
In the case of `Cc1nc(NCCc2ccc(O)c(O)c2)c2c3c(sc2n1)CCC3`, the IC50 is reported as 25.3 µM.
With `Nc1cc(C(=O)c2ccccc2)ccc1O` the IC50 was 31.4 µM.
Work on `Cc1ccc(-c2nc(-c3ccc(O)c(O)c3)cs2)cc1` yielded an IC50 of 21.1 µM.
`O=S1(=O)c2ccccc2-c2cc(-c3nc(-c4ccc(O)c(O)c4)[nH]c3-c3ccccc3)ccc21` was tested, and the IC50 was 20 µM.
In the case of `Oc1ccc(CCNc2c3c(nc4ccccc24)CCCC3)cc1O`, the IC50 is reported as 61.8 µM.
With `Oc1ccc(CCNc2cccc3ccccc23)cc1O` the IC50 was 26.9 µM.
In the case of `Cc1c(-c2ccccc2)[nH]c(-c2ccc(O)c(O)c2)[n+]1O`, the IC50 is reported as 69.2 µM.
In the case of `Oc1ccc(CCN2CCc3ccccc3C2)cc1O`, the IC50 is reported as 58.6 µM.
`Oc1ccc(CCNc2ccc3ccccc3c2)cc1O` was tested, and the IC50 was 39.7 µM.
In the case of `CCOc1cccc(-c2nc(-c3ccc(O)c(O)c3)cs2)c1`, the IC50 is reported as 23.5 µM.
`O=c1ccc2cc(O)c(O)cc2o1` was tested, and the IC50 was 35.3 µM.
Compound `O=C1OCCN1CCc1nc(-c2ccc(O)c(O)c2)cs1` has an IC50 of 37 µM.
`Oc1ccc(-c2csc(Cc3cc4ccccc4[nH]3)n2)cc1O` showed an IC50 of 22 µM.
`CN(CCc1ccc(O)c(O)c1)c1ccnc2ccccc12` was tested, and the IC50 was 18 µM.

Same assay, conditions: recombinant PfM17LAP, H-Leu-NHMec fluorogenic cleavage; at 50 µM (top of the series)
For `O=C(O)CCCNc1c2ccccc2nc2ccccc12`, the inhibition was “inactive”.
`O=C(O)CCCCNc1c2ccccc2nc2ccccc12` was tested, and the inhibition was “inactive”.

Same assay, conditions: recombinant PfM17LAP, H-Leu-NHMec fluorogenic cleavage; at 100 µM (top of the series)
`COc1ccc(-c2csc(-c3ccccc3OC)n2)cc1OC` was tested, and the inhibition was “inactive”.
For `COc1cccc(-c2nc(-c3ccc(OC)c(OC)c3)cs2)c1`, the inhibition was “inactive”.
For `COc1ccc(CCNc2c3c(nc4ccccc24)CCCC3)cc1OC`, the inhibition was “inactive”.
In the case of `COc1ccc2c(c1)C(=O)C(N)CC2` (configuration not stated), the inhibition is reported as “inactive”.
`COc1ccc(CCNc2cccc3ccccc23)cc1OC` was tested, and the inhibition was “inactive”.
In the case of `COc1ccc(CCCNc2c3ccccc3nc3ccccc23)cc1OC`, the inhibition is reported as “inactive”.
`COc1ccc(CNc2c3ccccc3nc3ccccc23)cc1OC` was tested, and the inhibition was “inactive”.
With `CCC(C)C(=O)Nc1ccccc1N` (configuration not stated) the inhibition was “inactive”.
With `Oc1ccc(CCCNc2c3ccccc3nc3ccccc23)cc1O` the inhibition was “inactive”.
`COc1ccc(CCN2CCN(C)CC2)cc1OC` was tested, and the inhibition was “inactive”.
With `O=C(c1ccco1)N1CCN(Cc2cc(=O)c(O)c[nH]2)CC1` the inhibition was “inactive”.
In the case of `COc1ccc(CCNC2CCN(Cc3ccccc3)CC2)cc1OC`, the inhibition is reported as “inactive”.
With `COc1ccc(-c2csc(-c3ccccc3)n2)cc1OC` the inhibition was “inactive”.
In the case of `COc1ccc(CCC(=O)O)cc1OC`, the inhibition is reported as “inactive”.
For `COc1cccc(CCNc2c3ccccc3nc3ccccc23)c1`, the inhibition was “inactive”.
For `COc1ccc(CCN(C)c2ccnc3ccccc23)cc1OC`, the inhibition was “inactive”.
In the case of `COc1ccc(CCNc2cncc3ccccc23)cc1OC`, the inhibition is reported as “inactive”.
`CCC(C)C(=O)Nc1ccccc1O` (configuration not stated) was tested, and the inhibition was “inactive”.
In the case of `O=C1c2ccc3c4c(ccc(c24)C(=O)N1O)CC3`, the inhibition is reported as “inactive”.
For `NCc1cc2c3c(c(=O)oc2c(O)c1O)CCC3`, the inhibition was “inactive”.
With `COc1ccc(CCN2CCc3ccccc3C2)cc1OC` the inhibition was “inactive”.
In the case of `COc1ccc(-c2nc(-c3ccccc3)c(-c3ccccc3)[nH]2)cc1OC`, the inhibition is reported as “inactive”.
With `COc1ccc(CCNc2ccncc2)cc1OC` the inhibition was “inactive”.
For `COc1ccc(CCNC2CCN(C)CC2)cc1OC`, the inhibition was “inactive”.
`Cc1c(OCc2ccccc2)c(=O)ccn1CCNc1c2ccccc2nc2ccccc12` was tested, and the inhibition was “inactive”.
In the case of `O=c1cc(CO)oc(CN2CCCCC2)c1O`, the inhibition is reported as “inactive”.
`COc1ccc(CCNc2ccc3ccccc3c2)cc1OC` was tested, and the inhibition was “inactive”.
With `COc1ccc(CCN(C)CCc2ccccc2)cc1OC` the inhibition was “inactive”.
For `NCCNc1c2ccccc2nc2ccccc12`, the inhibition was “inactive”.
In the case of `COc1ccc(CCNc2ccnc3ccccc23)cc1OC`, the inhibition is reported as “inactive”.
`Oc1ccc(CCNc2c3ccccc3nc3ccccc23)cc1` was tested, and the inhibition was “inactive”.
With `COc1ccc(CCN(C)c2ccncc2)cc1OC` the inhibition was “inactive”.
`Cc1c(O)c(=O)ccn1CCNc1c2ccccc2nc2ccccc12` was tested, and the inhibition was “inactive”.
`O=C(c1ccco1)N1CCN(Cc2cc(=O)c(O)co2)CC1` was tested, and the inhibition was “inactive”.
For `COc1ccc(CCNc2c3ccccc3nc3ccccc23)cc1OC`, the inhibition was “inactive”.
For `COc1ccc(CC(=O)O)cc1OC`, the inhibition was “inactive”.
